AI-2 QS mod: modulates the Vibrio harveyi AI-2 quorum sensing system; Vibrio harveyi JMH597 AI-2 luminescence/OD600 ratio, 9 h; active compounds read low; strain lacks LuxN and CqsS sensors; 0 = neutral-control median; activity change, % at 7.5 µM; 300,000 compounds, 0.4% hits; AID 2094; in the data active = activity change below about -75%, passing the limit was not always enough;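 also: luminescence divided by OD600 gain over 9 h not by final OD600 alone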
T cruzi inh: blocks replication of Trypanosoma cruzi; AID 1885; inhibition, % (concentration not given with the values); T. cruzi beta-gal in NIH3T3, luminescence, 90 h; 300,000 compounds, 1.4% hits;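 active = mean inhibition across valid replicates above about 55%, limit read from the data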;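 also: signal also drops with host cell toxicity which is not excluded here; higher percent means less beta-gal luminescence so fewer parasites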
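System: NIH/3T3 fibroblasts plus reporter T. cruzi. Medium: DMEM plus 2% FBS. Probe or stimulus: 5000 reporter trypomastigotes per well. Compound: single 50 nL compound addition per well in DMSO. Incubation: co-culture of at least 90 h after 3 h attachment. Detection: GalScreen β-gal luminescence, detergent lysis, 60 min. Evaluation: parasite load inhibition, %.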
HIF act: HIF pathway transcriptional activation. U2OS HRE-luciferase reporter, luminescence; normalized: DMSO 0%, desferrioxamine 100%. activation, % at 7.5 µM (by protocol). 300,000 compounds, 0.32% hits. AID 1910;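 active = mean activation of at least 10% of the iron chelator positive control signal, with at least half of replicates also reaching 10%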
V-ATPase pH: alters yeast V-ATPase proton transport. response, % at 10 µM. 350,000 compounds, 0.37% hits. AID 504577. S. cerevisiae, pHLuorin cytosolic pH fluorescence; in the data active = response mostly above about 7.3%, no sharp cut-off; inactive = mostly below about 5.4%; also: actives read high
Yeast superoxide: caloric restriction mimetics inhibiting age-related superoxide in yeast | superoxide response (% of plate mean), % at 10 µM | S. cerevisiae aged cells, superoxide DHE fluorescence; active compounds read low | 330,000 compounds, 0.18% hits | AID 2690;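 active = superoxide response under a set limit, about three screen SD below normal, cut at about 65% in these data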;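 also: yeast aged for seven days with compound at 30 °C before DHE staining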
NRP1-CendR mod: NRP-1/CendR interaction modulation; O14786; FAM-RPARPAR peptide binding to NRP-1, fluorescence polarization; inhibition, % at 25 µM; 360,000 compounds, 0.85% hits;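 active = inhibition or corrected inhibition above about 18%, plus a signal ratio from 0.5 to 1.5, limit read from the data, passing the limit was not always enough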
Target sequence (O14786 whole entry, looked up): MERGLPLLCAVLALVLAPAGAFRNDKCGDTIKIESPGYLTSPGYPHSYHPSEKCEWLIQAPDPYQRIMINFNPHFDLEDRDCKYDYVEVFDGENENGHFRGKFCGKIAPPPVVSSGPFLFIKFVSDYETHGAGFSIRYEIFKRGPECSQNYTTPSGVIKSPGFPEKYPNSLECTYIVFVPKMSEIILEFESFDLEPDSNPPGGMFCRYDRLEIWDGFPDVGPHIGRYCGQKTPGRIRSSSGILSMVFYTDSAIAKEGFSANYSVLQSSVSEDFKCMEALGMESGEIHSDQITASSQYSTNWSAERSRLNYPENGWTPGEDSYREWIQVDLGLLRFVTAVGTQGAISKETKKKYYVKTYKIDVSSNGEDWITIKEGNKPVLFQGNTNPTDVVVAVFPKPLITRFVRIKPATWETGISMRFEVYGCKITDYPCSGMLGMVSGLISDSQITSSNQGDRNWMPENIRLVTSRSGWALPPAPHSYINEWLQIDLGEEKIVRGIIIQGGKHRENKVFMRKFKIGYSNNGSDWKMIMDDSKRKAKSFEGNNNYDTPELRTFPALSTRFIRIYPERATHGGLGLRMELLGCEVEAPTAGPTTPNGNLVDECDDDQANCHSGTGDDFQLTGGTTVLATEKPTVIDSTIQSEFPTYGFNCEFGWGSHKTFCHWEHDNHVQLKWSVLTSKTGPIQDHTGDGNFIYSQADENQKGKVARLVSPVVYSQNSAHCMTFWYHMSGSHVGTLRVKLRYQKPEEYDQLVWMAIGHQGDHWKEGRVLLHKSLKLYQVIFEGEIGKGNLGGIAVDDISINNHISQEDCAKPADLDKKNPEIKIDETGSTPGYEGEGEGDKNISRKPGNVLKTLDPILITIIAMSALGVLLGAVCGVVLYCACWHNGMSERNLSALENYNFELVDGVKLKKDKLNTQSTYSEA
CR mimetic CP: confirmation of caloric restriction mimetics inhibiting yeast age-related superoxide; shares compounds with Yeast superoxide; S. cerevisiae aging, superoxide DHE fluorescence; active compounds read low; superoxide response (% of plate), % at 10 µM; 850 compounds, 1% hits; AID 434994;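 active = superoxide signal below 65% of the plate average of sample wells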;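 also: cells aged with compound for 7 days at 30 degrees C before staining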
DHE counter: counter-screen for compounds affecting DHE oxidation and fluorescence in yeast; fluorescence response, % at 10 µM; shares compounds with Yeast superoxide; S. cerevisiae BY4741, flow cytometry; active compounds read low; 850 tested, under 10 active;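 active = fluorescence response below 15%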;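 also: lower means stronger quenching of DHE signal or ROS scavenging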
VATPase regulator: regulators of yeast V-ATPase proton transport; 980 compounds, 2% hits; S. cerevisiae pHLuorin cytosolic pH; response, % at 10 µM; shares compounds with V-ATPase pH; in the data active = response above about 24%
A number is an active result; - = inactive; . = no result shown. A selection: hits, their analogues and other compounds. The true share with any hit is near 3%.

SMILES	AI-2 QS mod	T cruzi inh	HIF act	V-ATPase pH	Yeast superoxide	NRP1-CendR mod	VATPase regulator	others
CCOc1c(Cl)cc(/C=C/C(=O)N(CC)CC(=O)Nc2ccc(NC(C)=O)cc2)cc1OC	-	-	-	-	-	-	.
COC(=O)N/N=C/c1cn(Cc2ccccc2F)c2ccccc12	-	-	-	10.0	-	-	-
Cc1cc(C)c2cc(C(=O)N3CCC(Cc4ccccc4)CC3)[nH]c2c1	-	-	-	-	-	-	.
CN(C(=O)COc1ccccc1)c1ccc([N+](=O)[O-])cc1	.	.	.	-	.	-	.
COc1ccc(CNC(=O)CN(Cc2ccccc2)C(=O)CCC(=O)Nc2nccs2)cc1	-	-	-	-	-	-	.
O=C1C(c2ccccc2)=[N+]([O-])c2ccccc21	-	-	-	-	57	30	.	CR mimetic CP=-;DHE counter=-
Cc1ccc(C(=O)N2CCN(c3ccccc3)CC2)cc1C	-	-	-	-	-	-	.	CR mimetic CP=-;DHE counter=-
Cc1cc2c(cc(C(=O)N3CCC(C(=O)N4CCCC4)CC3)n2Cc2c(F)cccc2Cl)o1	-	-	-	10.1	-	-	-
Cc1nn(CC(=O)OCC(=O)NCCc2ccc(F)cc2)c(C)c1[N+](=O)[O-]	.	.	.	9.9	-	-	-
Cc1ccc(C)c(OCC(=O)O/N=C(\N)c2cccnc2)c1	-	-	-	-	-	-	.
COCCCNC(=S)N/N=C/c1ccc(O)cc1	-	-	-	12.9	-	-	-
Cc1ccc(NC(=O)CSc2nnc(-c3cc(C)on3)o2)cc1	.	-	-	-	-	-	.
CCCCCCSc1nsc(NC(C)=O)n1	-	-	-	11.1	-	-	-
Cc1cccc(NCCC(=O)c2ccc([N+](=O)[O-])cc2)c1C	-	-	-	95.9	-	-	-
O=C(CN1CCc2ccccc2C1)Nc1ccccc1N1CCCCCC1	-	-	-	16.4	-	-	-
CCN1CCN(C(CNS(=O)(=O)c2ccc(F)cc2)c2cccnc2)CC1 (centres undefined)	-	-	-	-	-	-	.
O=C(COc1coc(CN2CCCc3ccccc32)cc1=O)Nc1ccc([N+](=O)[O-])cc1	-	-	-	7.4	-	-	-
COc1cc(NC(=S)NC(=O)c2ccccc2F)ccc1NC(=O)c1ccco1	-	-	-	54.4	-	-	-
O=C(/C=C/c1ccc[nH]1)c1ccc(F)cc1	-	-	-	-	-	-	.
CCOC(=O)N=Nc1c(O)n(Cc2ccccc2)c2ccccc12	-	-	-	-	-	-	-
N#CCCN(Cc1cccnc1)S(=O)(=O)c1ccc(S(=O)(=O)NC2CCCCC2)cc1	-	-	-	8.6	-	-	-
CCOC(=O)CSc1nnc(-c2ccccc2)o1	-	-	-	-	-	-	-	CR mimetic CP=-;DHE counter=-
COC(=O)c1ccc(NC(=O)CSc2ccc(-c3ccccn3)nn2)cc1	-	-	-	-	-	-	.	CR mimetic CP=-;DHE counter=-
COc1ccc(NC(=O)COC(=O)c2ccc(S(=O)(=O)N(C)c3ccccc3OC)cc2)cc1OC	-	-	-	-	-	-	-
C[C@@H]1C=C[C@](Cc2ccccc2)(C(=O)NCC2CC2)N1C(=O)c1ccccc1	-	-	-	10.6	-	-	-
SMILES	AI-2 QS mod	T cruzi inh	HIF act	V-ATPase pH	Yeast superoxide	NRP1-CendR mod	VATPase regulator	others
O[C@@H]1CN(C2CCN(Cc3ccccc3)CC2)CC[C@H]1N1CCCCCC1	.	.	.	10.6	.	-	-
c1cc2c(cc1CN1CCN(C3CCCCCC3)CC1)OCO2	-	-	-	-	43.7	-	.	CR mimetic CP=-;DHE counter=-
CCn1c(SCC(=O)Nc2ccc(C(=O)OC)cc2)nnc1-c1cccs1	-	-	-	-	-	-	.	CR mimetic CP=-;DHE counter=-
Cc1ccc(S(=O)(=O)/N=C2/C=C(C3C(=O)CC(C)(C)CC3=O)C(=O)c3ccccc32)cc1	-	-	-	-	-	-	.
COc1ccc(-n2c(C)cc(C(=O)CN3C(=O)NC4(CCCc5sccc54)C3=O)c2C)cc1 (centres undefined)	-	-	-	10.4	-	-	-
COc1ccccc1N1CCN(C(=O)C2CCN(S(=O)(=O)c3ccc4c(c3)CC(C)N4C(=O)C3CC3)CC2)CC1 (centres undefined)	.	-	-	13.6	-	-	-
Cc1nn(CC(=O)OCC(=O)NC(C)c2ccccc2)c(C)c1[N+](=O)[O-] (centres undefined)	-	-	-	-	-	-	.
CC1CC(C)CN(S(=O)(=O)N2CCCC(C(=O)NCc3ccccc3Cl)C2)C1 (centres undefined)	-	-	-	-	-	-	.
COCCn1c(SCC(=O)Nc2ccc(NC(C)=O)cc2)nc2ccccc2c1=O	-	-	-	-	50.7	-	.	CR mimetic CP=-;DHE counter=-
O=C(NCCCN1CCCC1=O)Nc1ccc(F)c(Cl)c1	-	-	-	-	-	-	.
Cc1ccc(S(=O)(=O)N2CCN(CC(=O)Nc3ccnn3C3CCCC3)CC2)cc1	.	.	.	-	-	-	.
CCN(CC)C(=O)c1ccccc1NS(C)(=O)=O	-	-	-	-	-	-	.
N=C1/C(=C/c2cccn2Cc2ccc(F)cc2)C(=O)N=C2SC=CN12	-	-	-	11.1	-	-	-
C#CCSc1nnc(-c2ccc(O)cc2)o1	-	-	-	-	-	-	.	CR mimetic CP=-;DHE counter=-
CS(=O)(=O)Nc1ccc(C(=O)N2CCN(c3ccccc3)CC2)cc1	-	.	.	-	-	-	.	CR mimetic CP=-;DHE counter=-
O=C(OCc1c(F)cccc1Cl)c1cnc2ccccc2n1	-	-	-	-	54	-	.	CR mimetic CP=-;DHE counter=-
Cc1nn2c(NCCOCCO)c3c(nc2c1-c1ccccc1)CCC3	-	-	-	-	-	-	.
CC(c1ccco1)N(C(=O)c1cc(Cl)cc(Cl)c1)c1ccccn1 (centres undefined)	-	-	-	-	-	-	.
CCOC(=O)N=Nc1c(O)n(CC)c2ccccc12	-	-	-	-	-	-	-
Cc1noc(NS(=O)(=O)c2ccc(N/C=C/C(=O)c3ccc4c(c3)OCO4)cc2)c1C	-	-	-	-	64.8	-	.	CR mimetic CP=-;DHE counter=-
CCOC(=O)Nc1ccc2c(c1)N(C(=O)CCN(CC)CC)c1ccccc1CC2	-	-	-	7.8	-	-	-
Cc1noc(C)c1C(=O)OCC(=O)Nc1ncc(Cl)c(C)c1Cl	.	.	.	10.9	-	-	-
Cc1ccc(Sc2ccc(CO)cc2[N+](=O)[O-])cc1	-	-	-	-	-	-	.
CC(c1ccco1)N(C(=O)c1ccccc1NS(=O)(=O)c1ccc(Cl)c([N+](=O)[O-])c1)c1ccccn1 (centres undefined)	-	-	-	-	65.1	-	.	CR mimetic CP=-;DHE counter=-
CN(Cc1ccccc1)C(=O)CCC1CCN(S(C)(=O)=O)CC1	-	-	-	-	64.9	-	.	CR mimetic CP=-;DHE counter=-

Bioassay records: PubChem, several laboratories
